Reference: PMC4955388 (Bioorganic & medicinal chemistry letters, 2016)
Like-named read-outs stand apart in the source and are kept apart here.

Experiments:
[1] = Intrinsic clearance in rat hepatic microsomes and predicted hepatic clearance; assay type: in vitro ADME; conditions: for Rat CLHEP (predicted hepatic clearance): calculated from rat microsomal CLINT; for CLint scaled at 1 µM: rat, liver microsomes
[2] = assay type: in vivo, rat; conditions: 1 h; for Concentration, Plasma HPV: hepatic portal vein
Procedure, shortened: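 Rats received 10 mg/kg test compound orally, with vehicle or co-dosed with 1-aminobenzotriazole, a pan-irreversible cytochrome P450 inhibitor. At 1 h, concentrations were measured in systemic plasma, hepatic portal vein plasma and brain.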

[3] = po 10 mg/kg with vehicle (no ABT)

Row | Rat CLHEP (predicted hepatic clearance) [1] [mL/min/kg] | CLint scaled at 1 µM [1] [mL/min/kg] | SMILES | Concentration, Brain ([2]; po 10 mg/kg co-dosed with ABT) | Concentration, Plasma systemic ([2]; po 10 mg/kg co-dosed with ABT) | Concentration, Plasma HPV ([2]; po 10 mg/kg co-dosed with ABT) | Concentration, Brain [2, 3] | Concentration, Plasma systemic [2, 3] | Concentration, Plasma HPV [2, 3]
1 | 68.2 | 2700 | Cc1ccc(S(=O)(=O)n2ccc(NC(=O)c3ccccn3)c2)cc1 [11l] | – | – | – | – | – | –
2 | 68.8 | 4040 | Cc1cccc(S(=O)(=O)n2ccc(NC(=O)c3ccccn3)c2)c1 [11m] | – | – | – | – | – | –

More lines, now with the values behind:

Row | SMILES | Rat CLHEP (predicted hepatic clearance) [1] [mL/min/kg] | CLint scaled at 1 µM [1] [mL/min/kg] | Concentration, Brain ([2]; po 10 mg/kg co-dosed with ABT) | Concentration, Plasma systemic ([2]; po 10 mg/kg co-dosed with ABT) | Concentration, Plasma HPV ([2]; po 10 mg/kg co-dosed with ABT) | Concentration, Brain [2, 3] | Concentration, Plasma systemic [2, 3] | Concentration, Plasma HPV [2, 3]
3 | Cc1ccc(S(=O)(=O)n2cc(NC(=O)c3ccccn3)cn2)cc1C [11s] | 68.7 | 3800 | – | – | – | – | – | –
4 | O=C(Nc1ccn(S(=O)(=O)c2ccc(Cl)cc2)c1)c1ccccn1 [11o] | 65.9 | 1130 | – | – | – | – | – | –
5 | Cc1ccc(S(=O)(=O)n2ccc(NC(=O)c3ccccn3)c2)cc1C [11r, N-(1-((3,4-Dimethylphenyl)sulfonyl)-1H-pyrrol-3-yl)picolinamide] | – | 293 | – | – | – | – | – | –
6 | Cc1cc(S(=O)(=O)n2ccc(NC(=O)c3ccccn3)c2)ccc1Cl [11t] | 68.6 | 3440 | 175.5 ng/mg or g | 198.5 ng/mg or g | 764.5 ng/mg or g | 8.1 ng/mg or g | 7.4 ng/mg or g | 731 ng/mg or g
